Measured values from PubChem BioAssay AID624081 (The Scripps Research Institute Molecular Screening Center, 2012).
Several values for one entry are separate records, joined by “and”; a condition that tells them apart may be missing. Equal values may be shown once. Activity calls are given as the source filed them.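 Rule for the calls: active = inhibitor concentration giving a fourfold drop in imipenem MIC is at most 10 µM; inactive = fourfold MIC drop needs more than 10 µM.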

Key:
[1] = test system: VIM-2 E. coli growth with imipenem, OD600, 18 h; assay: imipenem potentiation in VIM-2-expressing E. coli, late-stage follow-up, MIC 4-fold reduction, powder samples (AID 624081)
How it was run: (§1)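 Test system: VIM-2-transformed Escherichia coli, checkerboard broth microdilution with imipenem. Buffer or medium: cation-adjusted Mueller-Hinton broth. Reagent: imipenem in two-fold dilution series along plate columns. Timing: ≥18 h at 37 °C, aerobic.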

[2] = as above; details: VIM-2 E. coli growth with imipenem, OD600, 18 h; measured here: max imipenem potentiation fold
How it was run: as §1

Row | MIC [1] | SMILES | fold potentiation [2]
1 | 12.5 µM (inactive) | O=C(CN1C(=O)/C(=C/c2c(Cl)cccc2Cl)SC1=S)NCc1ccncc1 | 
2 | 12.5 µM (inactive) | O=C(CN1C(=O)/C(=C/c2c(Cl)cccc2Cl)SC1=S)Nc1ccncc1 | 8
3 | 6.2 µM | CC(C)(C)OC(=O)N1CCN(NC(=O)CN2C(=O)/C(=C/c3c(Cl)cccc3Cl)SC2=S)CC1 | 8
4 | > 100 µM (inactive) | O=C(CN1C(=O)/C(=C/c2ccccc2Cl)SC1=S)NCCc1cnc[nH]1 | 
5 | > 100 µM (inactive) | Cc1cc(NC(=O)CN2C(=O)/C(=C/c3c(Cl)cccc3Cl)SC2=S)no1 | 
6 | 3.12 µM | Cc1cc(C)n(NC(=O)CN2C(=O)/C(=C/c3c(Cl)cccc3Cl)SC2=S)c(=O)c1 | 8
7 | > 100 µM (inactive) | C=CCNC(=O)CN1C(=O)/C(=C/c2c(Cl)cccc2Cl)SC1=S | 
8 | > 100 µM (inactive) | O=C(CN1C(=O)/C(=C/c2c(Cl)cccc2Cl)SC1=S)Nc1ccccc1 | 
9 | > 100 µM (inactive) | O=C(CN1C(=O)/C(=C/c2c(Cl)cccc2Cl)SC1=S)NCCc1c[nH]c2ccccc12 | 
10 | > 100 µM (inactive) | O=C(CN1C(=O)/C(=C/c2c(Cl)cccc2Cl)SC1=S)Nn1cnnc1 | 
11 | 3.12 µM | O=C(CN1C(=O)/C(=C/c2c(Cl)cccc2Cl)SC1=S)Nc1cc([N+](=O)[O-])ccc1O | 8
12 | 0.781 µM | CN1CCN(NC(=O)CN2C(=O)/C(=C/c3c(Cl)ccc(C(F)(F)F)c3Cl)SC2=S)CC1 | 8
13 | > 100 µM (inactive) | O=C(CN1C(=O)/C(=C/c2c(Cl)cccc2Cl)SC1=S)Nc1ccc(Br)cn1 | 
14 | > 100 µM (inactive) | CN(NC(=O)CN1C(=O)/C(=C/c2c(Cl)cccc2Cl)SC1=S)c1ccc(Cl)nn1 | 
15 | 25 µM (inactive) | O=C(O)CN1C(=O)/C(=C/c2c(F)cccc2C(F)(F)F)SC1=S | 8
16 | 3.12 µM | O=C(CN1C(=O)/C(=C/c2c(Cl)cccc2Cl)SC1=S)NN1CCNCC1 | 8
17 | 12.5 µM (inactive) | Cc1c(N2C(=O)/C(=C/c3c(Cl)cccc3Cl)SC2=S)c(=O)n(-c2ccccc2)n1C | 8
18 | > 100 µM (inactive) | CN(C)CCNC(=O)CN1C(=O)/C(=C\c2ccccc2Cl)SC1=S | 
19 | 12.5 µM (inactive) | CN1CCN(C(=O)CN2C(=O)/C(=C/c3c(Cl)cccc3Cl)SC2=S)CC1 | 8
20 | 1.56 µM | CC(C)(C)OC(=O)N1CCN(NC(=O)CN2C(=O)/C(=C/c3c(Cl)ccc(Cl)c3Cl)SC2=S)CC1 | 

Row | MIC [1] | SMILES | fold potentiation [2]
21 | 12.5 µM (inactive) | CN1CCN(NC(=O)CN2C(=O)/C(=C/c3c(F)cccc3Cl)SC2=S)CC1 | 
22 | 3.12 µM | O=C(O)CN1C(=O)/C(=C/c2c(Cl)cccc2Cl)SC1=S | 8
23 | > 100 µM (inactive) | COc1ccc(CNC(=O)CN2C(=O)/C(=C/c3c(Cl)cccc3Cl)SC2=S)cc1 | 
24 | 12.5 µM (inactive) | CN1CCC(NC(=O)CN2C(=O)/C(=C/c3c(Cl)cccc3Cl)SC2=S)CC1 | 8
25 | > 100 µM (inactive) | O=C(CN1C(=O)/C(=C/c2c(Cl)cccc2Cl)SC1=S)Nc1ccccc1F | 
26 | 3.12 µM | O=C(CN1C(=O)/C(=C/c2c(Cl)cccc2Cl)SC1=S)Nc1cccnc1 | 8
27 | > 100 µM (inactive) | C=CCONC(=O)CN1C(=O)/C(=C/c2c(Cl)cccc2Cl)SC1=S | 
28 | > 100 µM (inactive) | CN1CCN(NC(=O)CN2C(=O)/C(=C/c3ccccc3F)SC2=S)CC1 | 
29 | > 100 µM (inactive) | O=C(CN1C(=O)/C(=C/c2c(Cl)cccc2Cl)SC1=S)Nc1ccc(I)cn1 | 
30 | > 100 µM (inactive) | O=C(CN1C(=O)/C(=C/c2ccccc2Cl)SC1=S)Nc1ccc(O)cc1 | 
31 | > 100 µM (inactive) | O=C1NC(=S)S/C1=C\c1c(Cl)cccc1Cl | 
32 | > 100 µM (inactive) | COC(=O)CNC(=O)CN1C(=O)/C(=C/c2c(Cl)cccc2Cl)SC1=S | 
33 | > 100 µM (inactive) | O=C(CN1C(=O)/C(=C/c2c(Cl)cccc2Cl)SC1=S)NC1CCCCC1 | 
34 | > 100 µM (inactive) | O=C(CN1C(=O)/C(=C/c2c(Cl)cccc2Cl)SC1=S)NC[C@@H]1CCCO1 | 
35 | 12.5 µM (inactive) | O=C(CN1C(=O)/C(=C/c2c(Cl)ccc(Cl)c2Cl)SC1=S)NN1CCNCC1 | 
36 | > 100 µM (inactive) | O=C(CN1C(=O)/C(=C/c2c(Cl)cccc2Cl)SC1=S)Nc1ccc(Cl)cn1 | 
37 | > 100 µM (inactive) | O=C(CN1C(=O)/C(=C/c2c(Cl)cccc2Cl)SC1=S)NCc1ccccc1Br | 
38 | 6.2 µM | O=C(CN1C(=O)/C(=C/c2c(Cl)cccc2Cl)SC1=S)NCc1ccccn1 | 8
39 | 6.2 µM | CCN(CC)OC(=O)CN1C(=O)/C(=C/c2c(Cl)cccc2Cl)SC1=S | 8
40 | > 100 µM (inactive) | O=C(CN1C(=O)/C(=C/c2c(Cl)cccc2Cl)SC1=S)Nc1ccccn1 | 

Row | MIC [1] | SMILES | fold potentiation [2]
41 | 6.25 µM | CN1CCN(C(=O)CN2C(=O)/C(=C/c3c(Cl)ccc(Cl)c3Cl)SC2=S)CC1 | 
42 | > 100 µM (inactive) | CCOC(=O)c1c(NC(=O)CN2C(=O)/C(=C/c3c(Cl)cccc3Cl)SC2=S)sc2c1CCCC2 | 
43 | 3.12 µM | CN1CCN(NC(=O)CN2C(=O)/C(=C/c3c(Cl)ccc(Cl)c3Cl)SC2=S)CC1 | 8
44 | 3.12 µM | O=C(CN1C(=O)/C(=C/c2c(Cl)ccc(Cl)c2Cl)SC1=S)NCc1ccccn1 | 
45 | 12.5 µM (inactive) | COC(=O)CN1C(=O)/C(=C/c2c(Cl)cccc2Cl)SC1=S | 8
46 | 50 µM (inactive) | CN1CCN(NC(=O)CN2C(=O)/C(=C/c3ccccc3Cl)SC2=S)CC1 | 
47 | 12.5 µM (inactive) | CC(C)N1CCN(NC(=O)CN2C(=O)/C(=C/c3c(Cl)cccc3Cl)SC2=S)CC1 | 16
48 | > 100 µM (inactive) | O=C(CN1C(=O)/C(=C/c2c(Cl)cccc2Cl)SC1=S)NOCc1ccccc1 | 
49 | > 100 µM (inactive) | O=C(CN1C(=O)/C(=C/c2c(Cl)cccc2Cl)SC1=S)NC[C@H]1CCCO1 | 
50 | > 100 µM (inactive) | CC(C)(C)NC(=O)CN1C(=O)/C(=C/c2c(Cl)cccc2Cl)SC1=S | 
51 | 1.56 µM | CN1CCN(NC(=O)CN2C(=O)/C(=C/c3c(C(F)(F)F)ccc(Cl)c3Cl)SC2=S)CC1 | 8
52 | 25 µM (inactive) | CN1CCN(NC(=O)CN2C(=O)/C(=C/c3c(F)cccc3C(F)(F)F)SC2=S)CC1 | 8
53 | > 100 µM (inactive) | CN(C)CCNC(=O)CN1C(=O)/C(=C/c2ccccc2Cl)SC1=S | 
54 | 25 µM (inactive) | NC(=O)CN1C(=O)/C(=C/c2c(Cl)cccc2Cl)SC1=S | 
55 | > 100 µM (inactive) | CN(NC(=O)CN1C(=O)/C(=C/c2c(Cl)cccc2Cl)SC1=S)c1ncc(C(F)(F)F)cc1Cl | 
56 | 6.25 µM and 12.5 µM (inactive) | CN1CCN(NC(=O)CN2C(=O)/C(=C/c3c(Cl)cccc3Cl)SC2=S)CC1 | 8
57 | 12.5 µM (inactive) | O=C1/C(=C/c2c(Cl)cccc2Cl)SC(=S)N1Cc1ccncc1 | 8
58 | 6.2 µM | O=C(CN1C(=O)/C(=C/c2c(Cl)cccc2Cl)SC1=S)NN1CCCCC1 | 8
